Compound activity (PubChem BioAssay)
Hits are enriched below; roughly 2.1% of the tested compounds scored in any of these assays.
Autophagy mod = modulators of autophagy. MEF GFP-LC3 puncta imaging; test concentration mostly 10 µM. calls only at 10 µM (by protocol). actives 0.98% (n = 190,000). AID 463193;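 active = percentage of spot-positive cells more than 3 SD above its plate mean, without a fluorescence outlier flag or 80% toxicity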
Arbovirus anti = arbovirus infection inhibition; arbovirus infection cell-based antiviral screen; inhibition, % at 10 µM; actives 0.37% (n = 200,000); in the data active = inhibition above about 30%
ABCB1 block = human ABCB1 inhibition, ABCG2 as counter-screen; CCRF-Adr cells, JC-1 efflux, flow cytometry; actives 0.067% (n = 190,000); inhibition, % at 6.6 µM; P08183; in the data active = inhibition above about 40%;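 also: higher value means more JC-1 retained so stronger ABCB1 efflux block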
MT stabilizer = stabilizes microtubules in HeLa cells; HeLa tubulin immunostaining HCS, 24 h; share of cells brighter than vehicle mean+2SD; % tubulin-high responders, % at 10 µM; AID 2205; actives 0.83% (n = 200,000);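 active = plate Z-score above 3 for both tubulin-high and condensed-nucleus cell shares, with cell loss under 80%, at 10 µM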;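 also: anti alpha tubulin signal scored within the nucleus-defined area of each cell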
ABCG2 block = human ABCG2 inhibition, ABCB1 as counter-screen; Q9UNQ0; actives 0.1% (n = 190,000); IgMXP3 cells, JC-1 efflux, flow cytometry; inhibition, % at 6.6 µM;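 active = inhibition above 80%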
Target sequence (Q9UNQ0 whole entry, looked up): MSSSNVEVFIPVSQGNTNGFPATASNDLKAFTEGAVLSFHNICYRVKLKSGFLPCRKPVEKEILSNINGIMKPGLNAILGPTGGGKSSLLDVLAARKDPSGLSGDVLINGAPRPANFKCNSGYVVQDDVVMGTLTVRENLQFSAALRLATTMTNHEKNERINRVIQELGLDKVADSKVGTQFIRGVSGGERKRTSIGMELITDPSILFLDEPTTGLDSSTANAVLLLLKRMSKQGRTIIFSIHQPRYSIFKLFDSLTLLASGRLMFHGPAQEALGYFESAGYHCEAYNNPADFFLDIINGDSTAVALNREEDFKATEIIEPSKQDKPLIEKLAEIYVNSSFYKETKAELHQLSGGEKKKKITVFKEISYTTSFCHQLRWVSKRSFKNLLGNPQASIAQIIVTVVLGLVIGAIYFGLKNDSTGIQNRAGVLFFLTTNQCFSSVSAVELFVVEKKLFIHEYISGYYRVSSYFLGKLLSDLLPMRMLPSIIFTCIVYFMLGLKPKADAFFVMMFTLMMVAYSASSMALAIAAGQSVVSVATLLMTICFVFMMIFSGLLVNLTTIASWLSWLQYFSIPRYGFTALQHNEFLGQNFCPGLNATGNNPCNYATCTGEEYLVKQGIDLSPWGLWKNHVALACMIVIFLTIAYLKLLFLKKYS
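Test system: ABCG2 IgMXP3 and barcoded ABCB1 CCRF-Adr cell mix; Schedule: cells with compound and JC-1, 10 min at 25 °C, rotating, no wash; Technique: flow cytometry of retained JC-1 fluorescence; Measure: % inhibition of efflux relative to nicardipine and DMSO; Controls: nicardipine high and DMSO low controls.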
b-catenin transl = beta-catenin nuclear translocation modulation; actives 0.3% (n = 190,000); AID 1665; HeLa beta-catenin nuclear translocation, immunofluorescence imaging; nuclear translocation activity, % at 5 µM;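 active = nuclear translocation activity above 50% at 5 µM, with a well cell count of 50 or more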;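 also: per-cell ratio of nuclear to cytoplasmic median beta-catenin stain intensity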
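Assay system: human HeLa cells, native beta-catenin; doses: 5 µM primary, 0.02–20 µM confirmation; incubation: compound treatment 24 h, 37°C, 5% CO2; technique: fluorescence imaging of beta-catenin antibody stain plus DAPI; measure: % activation, nuclear-to-cytoplasmic median beta-catenin signal ratio per cell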
Large screens that a line does not name were inactive.

Cc1ccccc1OCc1nc(-c2ccc(NC(=O)c3ccc4c(c3)OCO4)cc2)no1	Autophagy mod active
COc1cc(C(=O)Nc2sc(C)c(C)c2C(=O)O)cc(OC)c1OC	Arbovirus anti 44
Oc1ccc(Cl)cc1C1=Nc2ccccc2N=C(c2ccco2)C1	Autophagy mod active
Cc1noc(C(=O)Nc2sc3c(c2C#N)CCC3)c1Cl	Arbovirus anti 32
Cc1ccc(Cn2c(=N)n(CC(=O)c3ccccc3)c3ccccc32)cc1	Autophagy mod active
O=C(/C=C/c1ccco1)Nc1sc2c(c1C(=O)O)CCC2	Arbovirus anti 73
Cc1c(C(=O)NC(Cc2ccccc2)c2nc3ccccc3[nH]2)cccc1[N+](=O)[O-] (stereo not given)	Arbovirus anti 33
O=c1cnnc(N/N=C/c2ccc3c(c2)OCO3)[nH]1	none (no result: Autophagy mod, Arbovirus anti, ABCB1 block, MT stabilizer, ABCG2 block)
Cc1ccc(CNC(=O)CN(c2cccc([N+](=O)[O-])c2)S(C)(=O)=O)cc1	none
CCN(CC)S(=O)(=O)c1ccc(N2CCOCC2)c(NC(=O)c2ccccc2F)c1	none
COc1ccc(C(C)=O)cc1CSC(=N)N	none
COc1cc2c(=O)n(-c3ccc(C)cc3)c(=O)n(CC(=O)c3ccc4c(c3)OCO4)c2cc1OC	none (no result: b-catenin transl)
CCCCc1ccc(NC(=S)NCc2cccnc2)cc1	none
COc1ccc(C2C=C(c3ccc(C)c(C)c3)Nc3ncnn32)c(OC)c1OC (stereo not given)	MT stabilizer 23 (no result: b-catenin transl)
COc1ccc(-c2nc(-c3cccc(C)c3)nc(N3CCN(C)CC3)c2C#N)cc1	MT stabilizer 39
Cc1cc(C)nc(Nc2n[nH]c(COc3ccc4ccccc4c3)n2)n1	none
Cc1cc(C(=O)Nc2sc3c(c2C#N)CCC3)no1	none (no result: b-catenin transl)
CCCC1CCC(=C(C#N)C(N)=O)CC1 (stereo not given)	none (no result: b-catenin transl)
CCOc1cccc(C(=O)Nc2cccc(-c3nnc(-c4ccc(C)cc4)o3)c2)c1	Autophagy mod active
C=CCn1c(C)cc(C(=O)CSc2nnc(NCc3ccccc3)s2)c1C	MT stabilizer 40
Cc1cc(NC(=O)c2ccccc2Oc2ccccc2)no1	none
CCCOc1ccccc1C1CC(=O)Nc2cc3c(cc21)OCCO3 (stereo not given)	MT stabilizer 13
COc1ccc(C2NC(=S)NC(C)=C2C(=O)Nc2ccccn2)cc1 (stereo not given)	MT stabilizer 9.2
S=C(Nc1ccccc1)Nc1ccccc1-n1cccc1	none (no result: Autophagy mod, Arbovirus anti, ABCB1 block, MT stabilizer, ABCG2 block)
CCOc1ccc(C2C=C(c3ccc(C)cc3)Nc3ncnn32)cc1 (stereo not given)	Arbovirus anti 32 (no result: b-catenin transl)
CN1CCN(CC(=O)n2c3c(c4ccccc42)CCCC3)CC1	Autophagy mod active
Cc1onc(-c2ccccc2)c1C(=O)Nc1sc2c(c1C#N)CCC2	MT stabilizer 20
Cc1cc(N)n(-c2ccccc2C)n1	none
COc1cc(-c2nnc3sc(Cc4ccccc4)nn23)cc(OC)c1OC	none
CCOc1cc(/C=N/N=C(N)N)ccc1OCc1ccc(Cl)cc1	b-catenin transl inconclusive
COc1ccc(O)c(C(=O)c2cnn(-c3ccccn3)c2)c1	none
COc1cccc2c3c(c(C)nc12)CCN3c1ccccc1	Autophagy mod active
Cc1ccc2cc(CN(CC3CCCO3)C(=S)Nc3ccccc3)c(=O)[nH]c2c1 (stereo not given)	MT stabilizer 16, b-catenin transl 64
CC1=CC(C)(C)N(S(=O)(=O)c2ccc(F)cc2)c2ccccc21	MT stabilizer 25
CC1Cc2ccccc2N1C(=O)c1cccnc1 (stereo not given)	none
Cc1onc(-c2c(F)cccc2Cl)c1C(=O)Nc1sc2c(c1C(N)=O)CCC2	MT stabilizer 31 (no result: b-catenin transl)
Cc1cc(C)c(C#N)c(N2CCCC(C(N)=O)C2)n1 (stereo not given)	none
O=C(Cn1cnc2c(nnn2-c2ccc(F)cc2)c1=O)NCc1ccco1	none
CC(OC(=O)c1c2c(nc3ccccc13)/C(=C\c1ccc3c(c1)OCO3)CCC2)C(=O)Nc1ccc(S(N)(=O)=O)cc1 (stereo not given)	none
N#Cc1c(-c2ccccc2)nc(-c2ccccc2)nc1N1CCOCC1	none
O=C1NCCN1Cc1ccc(Cl)cc1	none (no result: MT stabilizer)
COc1ccc(-c2nnc(-c3ccc(Br)o3)o2)cc1OC	Arbovirus anti 34
O=C(Nc1ccc(OC(F)F)c(Cl)c1)Nc1ccc2c(c1)OCO2	none
COc1ccc(C(=O)n2c(-c3ccco3)nc3ccccc32)cc1	MT stabilizer 24, b-catenin transl 75
O=C(CCCSc1nc(-c2ccco2)cc(C(F)(F)F)n1)Nc1ccc2c(c1)OCO2	none
COc1ccc(C(=O)Nc2ccc3[nH]c(-c4cccc(OC)c4)cc(=O)c3c2)cc1	MT stabilizer 32, b-catenin transl 56
COc1ccc(NS(=O)(=O)c2cc([N+](=O)[O-])ccc2N/N=C\c2c(C)[nH]c3ccccc23)cc1	Autophagy mod active (no result: b-catenin transl)
COc1ccc(-c2c(C)n([O-])c3c([n+]2=O)CCC3)cc1OC	none (no result: b-catenin transl)
CC1CCN(S(=O)(=O)c2cccc(-c3nnc(-c4cccnc4)o3)c2)CC1	none
COc1ccccc1N=C(C)C1=C(O)CC(c2ccccc2)CC1=O (stereo not given)	Autophagy mod active, b-catenin transl 52
COC(=O)c1ccccc1NC(=O)CN1CCC(NC(=O)c2ccc(C)cc2)CC1	Arbovirus anti 55
Cc1cccc(NC(=S)N/N=C/c2c[nH]c3ccccc23)c1	MT stabilizer 14 (no result: b-catenin transl)
COc1cc(C2OCC3C(c4ccc(OC5OC(CO)C(O)C(O)C5O)c(OC)c4)OCC23)ccc1O (stereo not given)	none
OCC(O)C1OC(Nc2ccc(Br)cc2)C(O)C1O (stereo not given)	none
COc1ccccc1N1CCN(c2ncnc3c2oc2ccccc23)CC1	MT stabilizer 27, b-catenin transl 74
COc1ccccc1C1C2=C(N=c3s/c(=C/c4cccc(OCC(=O)O)c4)c(=O)n31)c1ccccc1CC2 (stereo not given)	Arbovirus anti 41
O=[N+]([O-])c1ccc(N/N=C/c2c[nH]c3ccccc23)cc1	Autophagy mod active
O=C1CC(c2ccccc2F)c2cc3c(cc2N1)CCC3 (stereo not given)	MT stabilizer 44, b-catenin transl 131
COc1cc2c(cc1OC)C(C)N(C(=O)c1cccs1)CC2 (stereo not given)	MT stabilizer 24
O=C(c1ccccc1)c1nn(-c2ccccc2)c(=O)cc1C(F)(F)F	none
O=C(CCNS(=O)(=O)c1cccs1)N1CCCCCC1	Autophagy mod active
COc1ccc(NC(=O)N2c3ccccc3C(C)=CC2(C)C)cc1	none
Cc1ccc(NC(=S)N/N=C/c2c(C)[nH]c3ccccc23)cc1	Autophagy mod active
CCOC(=O)C1CCN(C(=O)c2ccc(Oc3cc(Cl)cc(Cl)c3)o2)CC1	none (no result: Autophagy mod, Arbovirus anti, ABCB1 block, MT stabilizer, ABCG2 block)
CC1CCCCN1c1nnc(NC(=O)c2cc(-c3ccc(Br)cc3)on2)s1 (stereo not given)	Arbovirus anti 42 (no result: Autophagy mod)
N#C/C(=C\c1ccc(/C=C(/C#N)c2nn(CCO)c(N)c2C#N)cc1)c1nn(CCO)c(N)c1C#N	Autophagy mod active
Cc1cccc2nc(CSc3ncccc3C(=O)O)cn12	none
c1ccc2c(c1)ccc1ncccc12	none
